Here are results for three compounds from ChEMBL document CHEMBL4177769, “Highly Selective and Potent Ectonucleotide Pyrophosphatase-1 (NPP1) Inhibitors Based on Uridine 5'-Pα,α-Dithiophosphate Analogues” (J Med Chem, 2018).

For orientation: inhibition means the relative decrease from the control value, in per cent. The low end stands for a weak effect, the high end for a strong effect.

Data set [1] is described as follows: Drug level treated with UTP 5'-O-Palpha,alpha-dithiophosphate at 2 mM at pH 11.7 at room temperature after 25 days by 31P NMR method. Format: physicochemical. The conditions noted are these: pH 11.7, 600 h, 2000 µM.
Data set [2] addresses T1, Ectonucleotide pyrophosphatase/phosphodiesterase family member 3 (Homo sapiens) (UniProt O14638).
T1 sequence (whole entry): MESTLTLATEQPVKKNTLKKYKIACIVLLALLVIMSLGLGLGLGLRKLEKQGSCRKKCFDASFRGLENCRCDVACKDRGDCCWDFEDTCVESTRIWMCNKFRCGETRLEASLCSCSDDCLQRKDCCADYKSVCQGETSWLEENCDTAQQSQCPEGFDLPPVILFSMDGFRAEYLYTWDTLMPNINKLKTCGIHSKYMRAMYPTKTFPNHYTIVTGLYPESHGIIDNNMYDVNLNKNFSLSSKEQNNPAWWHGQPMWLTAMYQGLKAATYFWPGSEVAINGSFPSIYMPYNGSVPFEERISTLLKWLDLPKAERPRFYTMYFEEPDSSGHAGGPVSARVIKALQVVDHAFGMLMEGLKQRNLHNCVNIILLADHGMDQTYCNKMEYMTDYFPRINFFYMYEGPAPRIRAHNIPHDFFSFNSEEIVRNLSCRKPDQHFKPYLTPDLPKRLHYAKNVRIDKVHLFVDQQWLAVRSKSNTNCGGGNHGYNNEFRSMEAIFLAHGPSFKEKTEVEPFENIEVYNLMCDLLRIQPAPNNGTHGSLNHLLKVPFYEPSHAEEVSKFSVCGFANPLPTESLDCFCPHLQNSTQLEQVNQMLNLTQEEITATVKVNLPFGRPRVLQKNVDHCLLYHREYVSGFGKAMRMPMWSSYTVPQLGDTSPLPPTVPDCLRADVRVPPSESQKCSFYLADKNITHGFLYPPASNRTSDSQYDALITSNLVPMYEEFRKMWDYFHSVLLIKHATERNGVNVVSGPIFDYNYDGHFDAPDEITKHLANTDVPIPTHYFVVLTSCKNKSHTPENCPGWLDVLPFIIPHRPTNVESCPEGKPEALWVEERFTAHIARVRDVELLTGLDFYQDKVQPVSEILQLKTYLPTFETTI
The data set can be described thus: Inhibition of human NPP3 at 100 uM using pNP-TMP as substrate preincubated for 3 mins followed by substrate addition measured after 15 mins. A digest of the protocol: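 Human NPP1 (4−5 μg) or NPP3 (12−14 μg) cell lysate in mM 1 CaCl2, 140 NaCl, 5 KCl, 50 Tris pH 8.5, 37 °C. Compound at 100 μM, 3 min preincubation, 100 μM pNP-TMP substrate. p-Nitrophenol read at 405 nm after 15 min. Blank with enzyme added at end subtracted. Activity without compound taken as 100%. At least two independent experiments in triplicate.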

Data set [3] in a line: Drug metabolism at 2 mM at basic pH after 5 days by 31P NMR method. The format is physicochemical. The conditions noted are these: read-out: Drug metabolism.
Data set [4] deals with T2, Ectonucleoside triphosphate diphosphohydrolase 8 (Homo sapiens) (UniProt Q5MY95).
T2 sequence (whole entry): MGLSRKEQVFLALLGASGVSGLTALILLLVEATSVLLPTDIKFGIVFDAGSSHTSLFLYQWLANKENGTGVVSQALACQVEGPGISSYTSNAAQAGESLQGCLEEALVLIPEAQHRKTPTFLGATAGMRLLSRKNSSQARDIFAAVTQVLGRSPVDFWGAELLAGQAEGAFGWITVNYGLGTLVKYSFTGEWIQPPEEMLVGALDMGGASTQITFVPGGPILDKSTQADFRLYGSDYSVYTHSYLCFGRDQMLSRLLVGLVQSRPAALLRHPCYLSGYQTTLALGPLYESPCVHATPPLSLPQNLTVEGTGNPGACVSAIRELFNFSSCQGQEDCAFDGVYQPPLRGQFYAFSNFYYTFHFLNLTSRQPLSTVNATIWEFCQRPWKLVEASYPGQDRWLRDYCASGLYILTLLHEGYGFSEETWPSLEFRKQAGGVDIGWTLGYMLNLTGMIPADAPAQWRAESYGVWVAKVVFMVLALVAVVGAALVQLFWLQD
Kind of data set: Activation of human NTPDase8 using ATP as substrate preincubated for 3 mins followed by substrate addition measured after 10 mins by malachite green reagent-based assay relative to control. A digest of the protocol:
(§1)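 Compound at 100 μM, 3 min preincubation, 100 μM ATP, 10 min. Stopped with malachite green; Pi read at 630 nm. Blank with enzyme added after stop subtracted. Activity with ATP alone taken as 100%.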

Data set [5] addresses T3, Ectonucleoside triphosphate diphosphohydrolase 2 (Homo sapiens) (UniProt Q9Y5L3).
T3 sequence (whole entry): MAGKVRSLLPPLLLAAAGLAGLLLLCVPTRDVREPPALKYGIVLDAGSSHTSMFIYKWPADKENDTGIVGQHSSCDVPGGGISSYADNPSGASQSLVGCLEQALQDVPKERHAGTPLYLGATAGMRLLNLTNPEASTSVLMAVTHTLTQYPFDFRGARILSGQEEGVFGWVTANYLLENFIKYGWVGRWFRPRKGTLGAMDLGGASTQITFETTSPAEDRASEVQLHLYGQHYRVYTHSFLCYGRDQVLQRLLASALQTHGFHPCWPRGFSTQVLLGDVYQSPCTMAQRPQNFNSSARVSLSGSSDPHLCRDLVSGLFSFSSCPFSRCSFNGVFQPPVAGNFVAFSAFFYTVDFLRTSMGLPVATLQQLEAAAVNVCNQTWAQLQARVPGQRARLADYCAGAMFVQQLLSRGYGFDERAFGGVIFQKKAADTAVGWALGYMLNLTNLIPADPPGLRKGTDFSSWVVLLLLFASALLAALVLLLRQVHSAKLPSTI
Kind of data set: Activation of human NTPDase2 using ATP as substrate preincubated for 3 mins followed by substrate addition measured after 10 mins by malachite green reagent-based assay relative to control. The method, boiled down:
as §1

The target of data set [6] is T4, Ectonucleoside triphosphate diphosphohydrolase 3 (Homo sapiens) (UniProt O75355).
T4 sequence (whole entry): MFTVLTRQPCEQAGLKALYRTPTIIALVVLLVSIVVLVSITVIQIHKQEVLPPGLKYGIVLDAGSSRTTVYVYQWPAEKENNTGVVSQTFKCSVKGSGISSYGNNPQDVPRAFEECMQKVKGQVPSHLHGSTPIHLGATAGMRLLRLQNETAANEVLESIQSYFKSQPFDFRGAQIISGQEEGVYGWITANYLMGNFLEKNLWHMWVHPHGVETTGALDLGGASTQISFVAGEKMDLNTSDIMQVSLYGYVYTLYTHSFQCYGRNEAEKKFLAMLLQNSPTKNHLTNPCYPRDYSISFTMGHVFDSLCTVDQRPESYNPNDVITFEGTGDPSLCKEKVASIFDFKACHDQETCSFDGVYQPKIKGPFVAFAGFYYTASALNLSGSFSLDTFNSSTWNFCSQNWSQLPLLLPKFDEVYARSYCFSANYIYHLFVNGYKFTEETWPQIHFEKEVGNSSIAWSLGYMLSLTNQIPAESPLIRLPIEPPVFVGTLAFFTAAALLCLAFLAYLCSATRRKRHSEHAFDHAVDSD
Kind of data set: Activation of human NTPDase3 using ATP as substrate preincubated for 3 mins followed by substrate addition measured after 10 mins by malachite green reagent-based assay relative to control. The method, boiled down: as §1

Take `O=c1ccn([C@@H]2O[C@H](COP(=S)(S)OP(=O)(O)O)[C@@H](O)[C@H]2O)c(=O)[nH]1` (stereo partly drawn): the Drug metabolism result in data set [1] is listed as “Metabolite_Detected”. In data set [2], this compound returned an inhibition of 21%.
In the case of `O=c1ccn([C@@H]2O[C@H](COP(=S)(S)OP(=O)(O)CP(=O)(O)O)[C@@H](O)[C@H]2O)c(=O)[nH]1` (stereo partly drawn), the degraded at 120 h, 2000 µM in data set [3] came out at 8%. Moreover, the inhibition in data set [2] turned out to be 21%.
For `O=c1ccn([C@@H]2O[C@H](COP(=S)(S)OP(=O)(O)OP(=O)(O)O)[C@@H](O)[C@H]2O)c(=O)[nH]1` (stereo partly drawn), the Activity in data set [4], in data set [5] and in data set [6] was 7 to 27% throughout. In addition, the degraded at 120 h, 2000 µM in data set [3] stood at 13%.
